Assay results published in ChEMBL document CHEMBL1131380, “Clarification of the binding mode of teleocidin and benzolactams to the Cys2 domain of protein kinase Cdelta by synthesis of hydrophobically modified, teleocidin-mimicking benzolactams and computational docking simulation” (J Med Chem, 1998).

Key:
HL-60 [1] = test: Effective concentration against HL-60 cell differentiation; assay type: functional, cell-based; details: Homo sapiens
[2] = biological target: Protein kinase C delta type (Homo sapiens, UniProt Q05655); test: Displacement of [3H]PDBu from recombinant Protein kinase C delta
Chain of Protein kinase C delta type (Q05655 whole entry): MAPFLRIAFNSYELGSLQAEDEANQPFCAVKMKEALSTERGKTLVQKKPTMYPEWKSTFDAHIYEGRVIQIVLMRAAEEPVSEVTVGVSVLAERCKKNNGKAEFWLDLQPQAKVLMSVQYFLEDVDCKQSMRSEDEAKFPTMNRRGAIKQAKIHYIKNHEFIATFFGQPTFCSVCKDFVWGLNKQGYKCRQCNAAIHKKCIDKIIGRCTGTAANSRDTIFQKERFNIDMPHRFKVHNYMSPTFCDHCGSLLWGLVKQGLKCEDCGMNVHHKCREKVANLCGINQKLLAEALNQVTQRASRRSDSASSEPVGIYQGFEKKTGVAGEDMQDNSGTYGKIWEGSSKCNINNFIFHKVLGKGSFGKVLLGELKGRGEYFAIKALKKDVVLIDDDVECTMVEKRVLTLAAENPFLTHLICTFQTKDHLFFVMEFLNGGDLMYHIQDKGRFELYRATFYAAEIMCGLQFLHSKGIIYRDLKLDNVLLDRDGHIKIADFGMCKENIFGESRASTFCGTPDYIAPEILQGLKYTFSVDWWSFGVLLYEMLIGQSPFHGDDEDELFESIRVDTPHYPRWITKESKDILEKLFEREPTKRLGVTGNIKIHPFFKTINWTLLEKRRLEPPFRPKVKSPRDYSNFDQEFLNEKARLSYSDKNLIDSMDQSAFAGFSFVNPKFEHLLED
Outline: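 Competitive binding of [3H]PDBu (Kd 2.9 nM) to recombinant PKCδ. Ki derived from the IC50 of the binding curve. Number of repetitions given per compound.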

HL-60 [3] = test: Effective concentration against monocytes of HL-60 cells growth inhibition; assay type: functional, cell-based; details: Homo sapiens
Outline: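 HL-60 cells grown in RPMI1640 with 5% FBS (not delipidized), penicillin G and streptomycin, at 37 °C in humidified 5% CO2. Compounds taken from 2 mM ethanol stocks, with final ethanol below 0.5%. Cells seeded at about 8 × 10⁴ cells/mL and counted after 4 days. EC50 for growth inhibition.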

| EC50 (HL-60 [1]) | SMILES | Ki [2] | EC50 (HL-60 [3]) |
| --- | --- | --- | --- |
| – | CC(C)[C@H]1C(=O)N[C@H](CO)Cc2c[nH]c3cccc(c23)N1C [INDOLACTUM] | 80 nM | 5 nM |
| – | CC(C)[C@H]1C(=O)N[C@H](CO)Cc2cc3c(cc2N1C)C(C)(C)CCC3(C)C | 5100 nM | – |
| – | CC(C)[C@H]1C(=O)N[C@H](CO)Cc2cc3c(cc2N1C)C(C)(C)CCC3 | 65 nM | – |
| – | CC(C)[C@H]1C(=O)N[C@H](CO)Cc2ccccc2N1C | 1700 nM | > 1000 nM |
| – | CCCCCCCCCCc1ccc2c(c1)N(C)[C@@H](C(C)C)C(=O)N[C@H](CO)C2 | 5.9 nM | – |
| – | CCCCCCCCCCc1ccc2c(c1)C[C@@H](CO)NC(=O)[C@H](C(C)C)N2C | 32 nM | – |
| 200 nM | CCCCCCCCCCC1C(=O)N[C@H](CO)Cc2ccccc2N1C (stereo partly drawn) | 3 nM | – |
| – | C=C[C@@]1(C)CC[C@](C)(C(C)C)c2cc3c4c(c[nH]c4c21)C[C@@H](CO)NC(=O)[C@H](C(C)C)N3C | 0.32 nM | 5 nM |
| 70 nM | CC(C)[C@H]1C(=O)N[C@H](CO)Cc2cc3c(cc2N1C)C1(CCCCC1)CCC3 | 19 nM | – |
| 20 nM | CC(C)[C@H]1C(=O)N[C@H](CO)Cc2cc3c(cc2N1C)C1(CCC3)CCC(C)(C)CC1 | 14 nM | – |

| SMILES | EC50 (HL-60 [1]) | Ki [2] | EC50 (HL-60 [3]) |
| --- | --- | --- | --- |
| CC(C)[C@H]1C(=O)N[C@H](CO)Cc2cc3c(cc2N1C)CCCC3(C)C | 7000 nM | 1700 nM | – |
